Values after ≈ are worked out from the molar mass of the structure shown.
Key:
[1] = tested on: Staphylococcus aureus; test: Antibacterial activity against Staphylococcus aureus ATCC 6538 after 24 hrs by micro dilution method; format: functional; conditions: ATCC 6538, 24 h
Procedure, shortened: (§1)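 Microdilution MIC in 96-well plates. Bacterial suspensions adjusted in sterile saline to 1.0 × 10^5 CFU/ml, giving 1.0 × 10^4 cfu per well in LB broth. Compounds tested at up to 1 mg/ml. Plates incubated 24 h. MIC taken as the lowest concentration with no visible growth under a binocular microscope. OD at 655 nm was also read against a blank and the positive control. Streptomycin and ampicillin were the positive controls.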

[2] = tested on: Bacillus cereus; test: Antibacterial activity against Bacillus cereus clinical isolate after 24 hrs by micro dilution method; format: functional; procedure, shortened: as §1
[3] = tested on: Micrococcus flavus; test: Antibacterial activity against Micrococcus flavus ATCC 10240 after 24 hrs by micro dilution method; format: functional; conditions: ATCC 10240, 24 h; procedure, shortened: as §1
[4] = tested on: Listeria monocytogenes; test: Antibacterial activity against Listeria monocytogenes NCTC 7973 after 24 hrs by micro dilution method; format: functional; conditions: NCTC 7973, 24 h; procedure, shortened: as §1
[5] = tested on: Pseudomonas aeruginosa; test: Antibacterial activity against Pseudomonas aeruginosa ATCC 27853 after 24 hrs by micro dilution method; format: functional; conditions: ATCC 27853, 24 h; procedure, shortened: as §1
[6] = tested on: Enterobacter cloacae; test: Antibacterial activity against Enterobacter cloacae human isolate after 24 hrs by micro dilution method; format: functional; procedure, shortened: as §1
[7] = tested on: Salmonella typhimurium; test: Antibacterial activity against Salmonella Typhimurium ATCC 13311 after 24 hrs by micro dilution method; format: functional, Salmonella enterica subsp. enterica serovar Typhimurium; conditions: Salmonella enterica, ATCC 13311, 24 h; procedure, shortened: as §1
[8] = tested on: Escherichia coli; test: Antibacterial activity against Escherichia coli ATCC 35210 after 24 hrs by micro dilution method; format: functional; conditions: ATCC 35210, 24 h; procedure, shortened: as §1
[9] = tested on: Staphylococcus aureus; test: Antibacterial activity against Staphylococcus aureus ATCC 6538 treated for 24 hrs followed by sub-cultivated for 72 hrs by micro dilution method; format: functional
Procedure, shortened: (§2)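 2 µl from each well was serially subcultured into 100 µl fresh broth per well and incubated a further 72 h. MBC is the lowest concentration with no visible growth, taken as 99.5% killing of the original inoculum. Streptomycin and ampicillin were the positive controls.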

[10] = tested on: Bacillus cereus; test: Antibacterial activity against Bacillus cereus clinical isolate treated for 24 hrs followed by sub-cultivated for 72 hrs by micro dilution method; format: functional; procedure, shortened: as §2
[11] = tested on: Micrococcus flavus; test: Antibacterial activity against Micrococcus flavus ATCC 10240 treated for 24 hrs followed by sub-cultivated for 72 hrs by micro dilution method; format: functional; procedure, shortened: as §2
[12] = tested on: Listeria monocytogenes; test: Antibacterial activity against Listeria monocytogenes NCTC 7973 treated for 24 hrs followed by sub-cultivated for 72 hrs by micro dilution method; format: functional; procedure, shortened: as §2
[13] = tested on: Pseudomonas aeruginosa; test: Antibacterial activity against Pseudomonas aeruginosa ATCC 27853 treated for 24 hrs followed by sub-cultivated for 72 hrs by micro dilution method; format: functional; procedure, shortened: as §2
[14] = tested on: Enterobacter cloacae; test: Antibacterial activity against Enterobacter cloacae human isolate treated for 24 hrs followed by sub-cultivated for 72 hrs by micro dilution method; format: functional; procedure, shortened: as §2
[15] = tested on: Salmonella typhimurium; test: Antibacterial activity against Salmonella Typhimurium ATCC 13311 treated for 24 hrs followed by sub-cultivated for 72 hrs by micro dilution method; format: functional, Salmonella enterica subsp. enterica serovar Typhimurium; conditions: Salmonella enterica; procedure, shortened: as §2
[16] = tested on: Escherichia coli; test: Antibacterial activity against Escherichia coli ATCC 35210 treated for 24 hrs followed by sub-cultivated for 72 hrs by micro dilution method; format: functional; procedure, shortened: as §2
[17] = tested on: Talaromyces funiculosus; test: Antifungal activity against Penicillium funiculosum ATCC 36839 after 72 hrs by serial dilution method; format: functional; conditions: ATCC 36839, 72 h
Procedure, shortened: (§3)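 Modified microdilution MIC. Spores were washed from malt agar cultures with sterile 0.85% saline containing 0.1% Tween 80 and adjusted to about 1.0 × 10^5 per 100 µl well in malt broth. Compounds were dissolved in DMSO (1 mg/ml). Plates incubated 72 h at 28 °C. MIC is the lowest concentration with no visible growth under a binocular microscope. Bifonazole and ketoconazole were the references.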

[18] = tested on: Penicillium ochrochloron; test: Antifungal activity against Penicillium ochrochloron ATCC 9112 after 72 hrs by serial dilution method; format: functional; conditions: ATCC 9112, 72 h; procedure, shortened: as §3
[19] = tested on: Trichoderma viride; test: Antifungal activity against Trichoderma viride IAM 5061 after 72 hrs by serial dilution method; format: functional; conditions: IAM 5061, 72 h; procedure, shortened: as §3
[20] = tested on: Aspergillus fumigatus; test: Antifungal activity against Aspergillus fumigatus human isolate after 72 hrs by serial dilution method; format: functional; procedure, shortened: as §3
[21] = tested on: Aspergillus niger; test: Antifungal activity against Aspergillus niger ATCC 6275 after 72 hrs by serial dilution method; format: functional; conditions: ATCC 6275, 72 h; procedure, shortened: as §3
[22] = tested on: Aspergillus flavus; test: Antifungal activity against Aspergillus flavus ATCC 9643 after 72 hrs by serial dilution method; format: functional; conditions: ATCC 9643, 72 h; procedure, shortened: as §3
[23] = tested on: Aspergillus versicolor; test: Antifungal activity against Aspergillus versicolor ATCC 11730 after 72 hrs by serial dilution method; format: functional; conditions: ATCC 11730, 72 h; procedure, shortened: as §3
[24] = tested on: Fulvia fulva; test: Antifungal activity against Fulvia fulva after 72 hrs by serial dilution method; format: functional; procedure, shortened: as §3
[25] = tested on: Talaromyces funiculosus; test: Antifungal activity against Penicillium funiculosum ATCC 36839 treated for 72 hrs followed by sub-cultivated for 5 days by serial dilution method; format: functional
Procedure, shortened: (§4)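 MFC obtained after the 72 h, 28 °C malt-broth microdilution (spore inoculum about 1.0 × 10^5 per well, compounds from 1 mg/ml DMSO). 2 µl was serially subcultured into 100 µl broth per well and incubated a further 5 days at 28 °C. MFC is the lowest concentration with no visible growth, taken as 99.5% killing of the original inoculum.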

[26] = tested on: Penicillium ochrochloron; test: Antifungal activity against Penicillium ochrochloron ATCC 9112 treated for 72 hrs followed by sub-cultivated for 5 days by serial dilution method; format: functional; procedure, shortened: as §4
[27] = tested on: Trichoderma viride; test: Antifungal activity against Trichoderma viride IAM 5061 treated for 72 hrs followed by sub-cultivated for 5 days by serial dilution method; format: functional; procedure, shortened: as §4
[28] = tested on: Aspergillus fumigatus; test: Antifungal activity against Aspergillus fumigatus human isolate treated for 72 hrs followed by sub-cultivated for 5 days by serial dilution method; format: functional; procedure, shortened: as §4
[29] = tested on: Aspergillus niger; test: Antifungal activity against Aspergillus niger ATCC 6275 treated for 72 hrs followed by sub-cultivated for 5 days by serial dilution method; format: functional; procedure, shortened: as §4
[30] = tested on: Aspergillus flavus; test: Antifungal activity against Aspergillus flavus ATCC 9643 treated for 72 hrs followed by sub-cultivated for 5 days by serial dilution method; format: functional; procedure, shortened: as §4
[31] = tested on: Aspergillus versicolor; test: Antifungal activity against Aspergillus versicolor ATCC 11730 treated for 72 hrs followed by sub-cultivated for 5 days by serial dilution method; format: functional; procedure, shortened: as §4
[32] = tested on: Fulvia fulva; test: Antifungal activity against Fulvia fulva treated for 72 hrs followed by sub-cultivated for 5 days by serial dilution method; format: functional; procedure, shortened: as §4

| SMILES | MIC [1] [µM] | MIC [2] [µM] | MIC [3] [µM] | MIC [4] [µM] | MIC [5] [µM] | MIC [6] [µM] | MIC [7] [µM] | MIC [8] [µM] | MBC [9] [µM] | MBC [10] [µM] | MBC [11] [µM] | MBC [12] [µM] | MBC [13] [µM] | MBC [14] [µM] | MBC [15] [µM] | MBC [16] [µM] | MIC [17] [µM] | MIC [18] [µM] | MIC [19] [µM] | MIC [20] [µM] | also measured |
| --- | --- | --- | --- | --- | --- | --- | --- | --- | --- | --- | --- | --- | --- | --- | --- | --- | --- | --- | --- | --- | --- |
| COc1cc(Cc2n[nH]c(=O)n2C(C)C)c(S(=O)(=O)N(C)C)cc1OC | 390 (≈ 150 µg/mL) | 260 (≈ 100 µg/mL) | 390 (≈ 150 µg/mL) | 390 (≈ 150 µg/mL) | 390 (≈ 150 µg/mL) | 390 (≈ 150 µg/mL) | 390 (≈ 150 µg/mL) | 390 (≈ 150 µg/mL) | 390 (≈ 150 µg/mL) | 780 (≈ 300 µg/mL) | 390 (≈ 150 µg/mL) | 390 (≈ 150 µg/mL) | 390 (≈ 150 µg/mL) | 390 (≈ 150 µg/mL) | 390 (≈ 150 µg/mL) | 390 (≈ 150 µg/mL) | 260 (≈ 100 µg/mL) | 130 (≈ 50 µg/mL) | 30 (≈ 11.5 µg/mL) | 30 (≈ 11.5 µg/mL) | MIC [21]: 260 µM (≈ 100 µg/mL); MIC [22]: 260 µM (≈ 100 µg/mL); MIC [23]: 130 µM (≈ 50 µg/mL); MIC [24]: 260 µM (≈ 100 µg/mL); MFC [25]: 260 µM (≈ 100 µg/mL); MFC [26]: 390 µM (≈ 150 µg/mL); MFC [27]: 70 µM (≈ 26.9 µg/mL); MFC [28]: 130 µM (≈ 50 µg/mL); MFC [29]: 390 µM (≈ 150 µg/mL); MFC [30]: 390 µM (≈ 150 µg/mL); MFC [31]: 390 µM (≈ 150 µg/mL); MFC [32]: 260 µM (≈ 100 µg/mL) |
| COc1cc(Cc2n[nH]c(=O)n2C(C)(C)C)c(S(=O)(=O)N(C)C)cc1OC | 390 (≈ 155 µg/mL) | 250 (≈ 99.6 µg/mL) | 390 (≈ 155 µg/mL) | 390 (≈ 155 µg/mL) | 390 (≈ 155 µg/mL) | 250 (≈ 99.6 µg/mL) | 250 (≈ 99.6 µg/mL) | 130 (≈ 51.8 µg/mL) | 390 (≈ 155 µg/mL) | 780 (≈ 311 µg/mL) | 390 (≈ 155 µg/mL) | 390 (≈ 155 µg/mL) | 390 (≈ 155 µg/mL) | 250 (≈ 99.6 µg/mL) | 250 (≈ 99.6 µg/mL) | 250 (≈ 99.6 µg/mL) | 130 (≈ 51.8 µg/mL) | 250 (≈ 99.6 µg/mL) | 30 (≈ 12 µg/mL) | 250 (≈ 99.6 µg/mL) | MIC [21]: 250 µM (≈ 99.6 µg/mL); MIC [22]: 250 µM (≈ 99.6 µg/mL); MIC [23]: 250 µM (≈ 99.6 µg/mL); MIC [24]: 250 µM (≈ 99.6 µg/mL); MFC [25]: 250 µM (≈ 99.6 µg/mL); MFC [26]: 380 µM (≈ 151 µg/mL); MFC [27]: 250 µM (≈ 99.6 µg/mL); MFC [28]: 380 µM (≈ 151 µg/mL); MFC [29]: 380 µM (≈ 151 µg/mL); MFC [30]: 380 µM (≈ 151 µg/mL); MFC [31]: 380 µM (≈ 151 µg/mL); MFC [32]: 250 µM (≈ 99.6 µg/mL) |

— ChEMBL document CHEMBL1944580, “Synthesis of novel sulfonamide-1,2,4-triazoles, 1,3,4-thiadiazoles and 1,3,4-oxadiazoles, as potential antibacterial and antifungal agents. Biological evaluation and conformational analysis studies” (2012)
